According to ChEMBL document CHEMBL1138652, “Chlorothiophenecarboxamides as P1 surrogates of inhibitors of blood coagulation factor Xa” (Bioorg Med Chem Lett, 2004):
Converted amounts (≈) assume the structure as drawn.

How the values were obtained:
Coagulation factor X = Coagulation factor X (Homo sapiens, UniProt P00742); experiment: Inhibitory concentration against human serine protease factor Xa
Summary of the method: (§1)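 Human factor Xa, thrombin and trypsin were each monitored in vitro with a protease-specific chromogenic substrate. Inhibition was calculated from the ratio of optical density in drug-containing versus vehicle-containing assays.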

Prothrombin = Prothrombin (Homo sapiens, UniProt P00734); experiment: Inhibitory concentration against human thrombin activity; summary of the method: as §1
Trypsin = Trypsin (Homo sapiens, UniProt P07477+P07478+P35030); experiment: Inhibitory concentration against human trypsin activity; assay type: protein assay; summary of the method: as §1
[1] = Maximum absorbable dose of compound after administration at dose of 10 mg/kg was determined; assay type: ADME, organism-based; parameters: dose 10 mg/kg; conditions: human
[2] = Solubility was determined; assay type: ADME; conditions: human
Summary of the method: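 Shake-flask solubility was measured in phosphate buffer at pH 7 and 37 °C.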

[3] = Area under curve concentration of compound at 6 hr after peroral administration at dose of 0.5 mg/kg in female dogs was determined; assay type: ADME, organism-based, Canis lupus familiaris; parameters: time < 6 hr, dose 0.5 mg/kg, route oral; conditions: dog, in vivo, po
Summary of the method: (§2)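 Pharmacokinetics were studied in male Wistar rats (N = 3), female Beagle dogs (N = 2) and female Cynomolgus monkeys (N = 2). Each animal received single intravenous and oral doses. Plasma concentration–time data gave Cmax, tmax, AUC, t1/2, CL, Vss and oral bioavailability.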

[4] = Area under curve concentration of compound after intravenous administration at dose of 0.2 mg/kg in female monkeys was determined; assay type: ADME, organism-based; parameters: dose 0.2 mg/kg, route intravenous; conditions: cercopithecidae, in vivo; summary of the method: as §2
[5] = Clearance of compound after intravenous administration at dose of 0.2 mg/kg in male wistar rats was determined; assay type: ADME, organism-based; parameters: dose 0.2 mg/kg, route intravenous; conditions: rat, in vivo; summary of the method: as §2
[6] = Maximum time taken for concentration of compound in plasma after peroral administration at dose of 0.5 mg/kg in female monkeys was determined; assay type: ADME, organism-based; parameters: dose 0.5 mg/kg, route oral; conditions: cercopithecidae, po; summary of the method: as §2
[7] = Maximum plasma concentration after peroral administration of compound at dose of 0.5 mg/kg in female dogs was determined; assay type: ADME, organism-based, Canis lupus familiaris; parameters: dose 0.5 mg/kg, route oral; conditions: dog, po; summary of the method: as §2
[8] = Maximum plasma concentration after peroral administration of compound at dose of 0.5 mg/kg in female monkeys was determined; assay type: ADME, organism-based; parameters: dose 0.5 mg/kg, route oral; conditions: cercopithecidae, po; summary of the method: as §2
[9] = Maximum plasma concentration after peroral administration of compound at dose of 0.5 mg/kg in male wistar rats was determined; assay type: ADME, organism-based; parameters: dose 0.5 mg/kg, route oral; conditions: rat, po; summary of the method: as §2
[10] = Maximum time taken for concentration of compound in plasma after peroral administration at dose of 0.5 mg/kg in female dogs was determined; assay type: ADME, organism-based, Canis lupus familiaris; parameters: dose 0.5 mg/kg, route oral; conditions: dog, po; summary of the method: as §2
[11] = Clearance of compound after intravenous administration at dose of 0.2 mg/kg in female monkeys was determined; assay type: ADME, organism-based; parameters: dose 0.2 mg/kg, route intravenous; conditions: cercopithecidae, in vivo; summary of the method: as §2
[12] = Area under curve concentration of compound after intravenous administration at dose of 0.2 mg/kg in male wistar rats was determined; assay type: ADME, organism-based; parameters: dose 0.2 mg/kg, route intravenous; conditions: rat, in vivo; summary of the method: as §2
[13] = Area under curve concentration of compound at 6 hr after peroral administration at dose of 0.5 mg/kg in female monkeys was determined; assay type: ADME, organism-based; parameters: time < 6 hr, dose 0.5 mg/kg, route oral; conditions: cercopithecidae, in vivo, po; summary of the method: as §2
[14] = Area under curve concentration of compound at 6 hr after peroral administration at dose of 0.5 mg/kg in male wistar rats was determined; assay type: ADME, organism-based; parameters: time < 6 hr, dose 0.5 mg/kg, route oral; conditions: rat, in vivo, po; summary of the method: as §2
[15] = Bioavailability of compound after peroral administration at dose of 0.5 mg/kg in female dogs was determined; assay type: ADME, organism-based, Canis lupus familiaris; conditions: dog, in vivo, po, read-out: Bioavailabiility; summary of the method: as §2
[16] = Bioavailability of compound after peroral administration at dose of 0.5 mg/kg in female monkeys was determined; assay type: ADME, organism-based; conditions: cercopithecidae, in vivo, po, read-out: Bioavailabiility; summary of the method: as §2
[17] = Bioavailability of compound after peroral administration at dose of 0.5 mg/kg in male wistar rats was determined; assay type: ADME, organism-based; conditions: rat, in vivo, po, read-out: Bioavailabiility; summary of the method: as §2
[18] = Maximum time taken for concentration of compound in plasma after peroral administration at dose of 0.5 mg/kg in male wistar rats was determined; assay type: ADME, organism-based; parameters: dose 0.5 mg/kg, route oral; conditions: rat, po; summary of the method: as §2
[19] = Half life of compound after intravenous administration at dose of 0.2 mg/kg in female monkeys was determined; assay type: ADME, organism-based; parameters: dose 0.2 mg/kg, route intravenous; conditions: cercopithecidae, in vivo; summary of the method: as §2
[20] = Half life of compound after intravenous administration at dose of 0.2 mg/kg in male wistar rats was determined; assay type: ADME, organism-based; parameters: dose 0.2 mg/kg, route intravenous; conditions: rat, in vivo; summary of the method: as §2
[21] = Steady state volume of distribution of compound after intravenous administration at dose of […] was determined; assay type: ADME, organism-based, Canis lupus familiaris; parameters: route intravenous; conditions: dog, in vivo, read-out: Vss; summary of the method: as §2
[22] = Steady state volume of distribution of compound after intravenous administration at dose of 0.2 mg/kg in female monkeys was determined; assay type: ADME, organism-based; parameters: dose 0.2 mg/kg, route intravenous; conditions: cercopithecidae, in vivo, read-out: Vss; summary of the method: as §2
[23] = Steady state volume of distribution of compound after intravenous administration at dose of 0.2 mg/kg in male wistar rats was determined; assay type: ADME, organism-based; parameters: dose 0.2 mg/kg, route intravenous; conditions: rat, in vivo, read-out: Vss; summary of the method: as §2
[24] = Clearance of compound after intravenous administration at dose of 0.15 mg/kg in female dogs was determined; conditions: dog, in vivo
[25] = Half life of compound after intravenous administration at dose of 0.15 mg/kg in female dogs was determined; conditions: dog, in vivo
[26] = Area under curve concentration of compound after intravenous administration at dose of 0.15 mg/kg in female dogs was determined; conditions: dog, in vivo

Chain of Coagulation factor X (P00742 41-179 limits assumed): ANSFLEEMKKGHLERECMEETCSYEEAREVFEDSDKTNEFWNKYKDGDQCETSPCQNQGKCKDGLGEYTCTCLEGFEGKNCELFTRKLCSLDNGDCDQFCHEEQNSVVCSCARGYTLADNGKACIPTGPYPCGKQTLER
Chain of Coagulation factor X (P00742 235-488 limits assumed): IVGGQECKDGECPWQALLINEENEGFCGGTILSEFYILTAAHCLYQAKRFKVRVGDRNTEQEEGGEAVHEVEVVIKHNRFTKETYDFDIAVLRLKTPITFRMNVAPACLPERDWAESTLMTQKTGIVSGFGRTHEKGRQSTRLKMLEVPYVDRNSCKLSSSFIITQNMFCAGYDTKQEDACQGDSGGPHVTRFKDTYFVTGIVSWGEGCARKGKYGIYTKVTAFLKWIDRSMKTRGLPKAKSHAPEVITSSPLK

C[C@@H](NC(=O)c1ccc(Cl)s1)C(=O)Nc1ccc(N2CCOCC2=O)cc1
IC50 (Coagulation factor X): 0.059 µM | IC50 (Prothrombin): > 10 µM | IC50 (Trypsin): > 10 µM

CC(C)[C@@H](NC(=O)c1ccc(Cl)s1)C(=O)Nc1ccc(N2CCOCC2=O)cc1
IC50 (Coagulation factor X): 0.066 µM | IC50 (Prothrombin): > 10 µM | IC50 (Trypsin): > 10 µM

Cc1cc(NC(=O)[C@@H](CO)NC(=O)c2ccc(Cl)s2)ccc1N1CCOCC1=O
IC50 (Coagulation factor X): 0.029 µM | IC50 (Prothrombin): > 10 µM | IC50 (Trypsin): > 10 µM | MAD [1]: 11 mg/kg | solubility [2]: 0.52 mg/mL (≈ 1190 µM)

COC[C@@H](NC(=O)c1ccc(Cl)s1)C(=O)Nc1ccc(N2CCOCC2=O)c(F)c1
IC50 (Coagulation factor X): 0.022 µM | IC50 (Prothrombin): > 10 µM | IC50 (Trypsin): > 10 µM

CCC[C@@H](NC(=O)Nc1ccc(Cl)cc1)C(=O)Nc1ccc(N2CCOCC2=O)cc1
IC50 (Prothrombin): > 10 µM | IC50 (Trypsin): > 10 µM

CCOC[C@@H](NC(=O)c1ccc(Cl)s1)C(=O)Nc1ccc(N2CCOCC2=O)c(C)c1
IC50 (Coagulation factor X): 0.01 µM | IC50 (Prothrombin): > 10 µM | IC50 (Trypsin): > 10 µM

O=C(N[C@H](C(=O)Nc1ccc(N2CCOCC2=O)cc1)c1ccccc1)c1ccc(Cl)s1
IC50 (Coagulation factor X): 0.026 µM | IC50 (Prothrombin): > 10 µM | IC50 (Trypsin): > 10 µM

CC[C@@H](NC(=O)c1ccc(Cl)s1)C(=O)Nc1ccc(N2CCOCC2=O)cc1
IC50 (Coagulation factor X): 0.02 µM | IC50 (Prothrombin): > 10 µM | IC50 (Trypsin): > 10 µM

O=C(N[C@@H](C(=O)Nc1ccc(N2CCOCC2=O)cc1)c1ccccc1)c1ccc(Cl)s1
IC50 (Coagulation factor X): 0.029 µM | IC50 (Prothrombin): > 10 µM | IC50 (Trypsin): > 10 µM

CCC[C@@H](NC(=O)c1ccc(Cl)s1)C(=O)Nc1ccc(N2CCOCC2=O)cc1
IC50 (Coagulation factor X): 0.012 µM | IC50 (Prothrombin): > 10 µM | IC50 (Trypsin): > 10 µM

O=C(CNC(=O)c1ccc(Cl)s1)Nc1ccc(N2CCOCC2=O)cc1
IC50 (Coagulation factor X): 0.7 µM | IC50 (Prothrombin): > 10 µM | IC50 (Trypsin): > 10 µM

COCCOC[C@@H](NC(=O)c1ccc(Cl)s1)C(=O)Nc1ccc(N2CCOCC2=O)c(C)c1
IC50 (Coagulation factor X): 0.011 µM | MAD [1]: 22 mg/kg | solubility [2]: 1.05 mg/mL (≈ 2130 µM)

COC[C@@H](NC(=O)c1ccc(Cl)s1)C(=O)Nc1ccc(N2CCOCC2=O)c(Cl)c1
IC50 (Coagulation factor X): 0.013 µM | IC50 (Prothrombin): > 10 µM | IC50 (Trypsin): > 10 µM

COC[C@@H](NC(=O)c1ccc(Cl)s1)C(=O)Nc1ccc(N2CCOCC2=O)c(C)c1
AUC [3]: 0.211 µg·h/mL | AUC [4]: 0.803 µg·h/mL | clearance [5]: 0.94 L/h/kg | Tmax [6]: 30 min | IC50 (Prothrombin): > 10 µM | IC50 (Trypsin): > 10 µM | Cmax [7]: 0.161 µg/mL | Cmax [8]: 0.27 µg/mL | Cmax [9]: 0.092 µg/mL | MAD [1]: 11 mg/kg | Tmax [10]: 30 min | clearance [11]: 0.25 L/h/kg | AUC [12]: 0.212 µg·h/mL | AUC [13]: 1.1 µg·h/mL | AUC [14]: 0.271 µg·h/mL | bioavailability [15]: ~60% | bioavailability [16]: ~80% | bioavailability [17]: ~60% | Tmax [18]: 150 min | half-life [19]: 138 min | half-life [20]: 66 min | solubility [2]: 0.51 mg/mL (≈ 1130 µM) | Vd [21]: 0.86 L/kg | Vd [22]: 0.81 L/kg | Vd [23]: 1.6 L/kg | clearance [24]: 1.3 L/h/kg | half-life [25]: 34.2 min | AUC [26]: 0.117 µg·h/mL

CC(C)C[C@@H](NC(=O)c1ccc(Cl)s1)C(=O)Nc1ccc(-n2ccccc2=O)cc1
IC50 (Coagulation factor X): 0.016 µM | IC50 (Prothrombin): > 10 µM | IC50 (Trypsin): > 10 µM

COC[C@@H](NC(=O)c1ccc(Cl)s1)C(=O)Nc1ccc(N2CCOCC2=O)c(C(F)(F)F)c1
IC50 (Coagulation factor X): 0.014 µM

CC(C)C[C@@H](NC(=O)c1ccc(Cl)s1)C(=O)Nc1ccc(N2CCOCC2=O)cc1
IC50 (Coagulation factor X): 0.015 µM | IC50 (Prothrombin): > 10 µM | IC50 (Trypsin): > 10 µM

Cc1cc(NC(=O)[C@@H](CC(C)C)NC(=O)c2ccc(Cl)s2)ccc1N1CCOCC1=O
IC50 (Coagulation factor X): 0.0072 µM | IC50 (Prothrombin): > 10 µM | IC50 (Trypsin): > 10 µM | MAD [1]: 0.6 mg/kg | solubility [2]: 0.029 mg/mL (≈ 62.5 µM)

CCCOC[C@@H](NC(=O)c1ccc(Cl)s1)C(=O)Nc1ccc(N2CCOCC2=O)c(C)c1
IC50 (Coagulation factor X): 0.012 µM | IC50 (Prothrombin): > 10 µM | IC50 (Trypsin): > 10 µM | MAD [1]: 1.9 mg/kg | solubility [2]: 0.092 mg/mL (≈ 192 µM)

Cc1cc(NC(=O)[C@@H](C)NC(=O)c2ccc(Cl)s2)ccc1N1CCOCC1=O
IC50 (Coagulation factor X): 0.015 µM | IC50 (Prothrombin): > 10 µM | IC50 (Trypsin): > 10 µM | MAD [1]: 2.8 mg/kg | solubility [2]: 0.134 mg/mL (≈ 318 µM)

O=C(CCc1ccc2nc(-c3ccc(Cl)s3)[nH]c2c1)Nc1ccc(N2CCOCC2=O)cc1F
IC50 (Prothrombin): > 10 µM

CC(C)C[C@H](NC(=O)c1ccc(Cl)s1)C(=O)Nc1ccc(N2CCOCC2=O)cc1
IC50 (Coagulation factor X): 0.13 µM | IC50 (Prothrombin): > 10 µM | IC50 (Trypsin): > 10 µM

CCC[C@@H](NC(=O)c1ccc(Cl)s1)C(=O)Nc1ccc(N2CCOCC2=O)c(C)c1
IC50 (Coagulation factor X): 0.0095 µM | IC50 (Prothrombin): > 10 µM | IC50 (Trypsin): > 10 µM

CC[C@@H](NC(=O)c1ccc(Cl)s1)C(=O)Nc1ccc(N2CCOCC2=O)c(C)c1
IC50 (Coagulation factor X): 0.011 µM | IC50 (Prothrombin): > 10 µM | IC50 (Trypsin): > 10 µM | MAD [1]: 6.5 mg/kg | solubility [2]: 0.041 mg/mL (≈ 94.1 µM)

CC(C)C[C@@H](NC(=O)c1ccc(Cl)s1)C(=O)Nc1ccc(-n2ccncc2=O)cc1
IC50 (Coagulation factor X): 0.039 µM | IC50 (Prothrombin): > 10 µM | IC50 (Trypsin): > 10 µM
